Measured values published in ChEMBL document CHEMBL1275392, “Assessment of chemoselective neoglycosylation methods using chlorambucil as a model” (2010).

Legend:
SF-268 = experiment: Growth inhibition of human SF268 cells after 7 days by celltiter-glo assay; assay type: functional; details: SF-268, 168 h
DU-145 = experiment: Growth inhibition of human DU145 cells after 7 days by celltiter-glo assay; assay type: functional; details: DU-145, 168 h
NCI-H460 = experiment: Growth inhibition of human NCI-H460 cells after 7 days by celltiter-glo assay; assay type: functional; details: NCI-H460, 168 h
[1] = Growth inhibition of human p53 deficient Hep3B cells after 7 days by celltiter-glo assay; assay type: functional, Hep 3B2; details: 168 h
Summary of the method: (§1)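 Cells seeded at 500 per well in 384-well plates. Compounds came from 30 mM DMSO stocks, serially diluted and tested in quadruplicate. Incubation was 7 d at 37 °C under 5% CO2. Calcein AM (10 μM) and EthD-1 were added, followed by a fluorescence read. CellTiter-Glo lysis was then done for 10 min at room temperature, with a luminescence read. GI50 came from curve fitting.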

[2] = Growth inhibition of human p53 deficient H1299 cells after 7 days by celltiter-glo assay; assay type: functional; details: NCI-H1299, 168 h; summary of the method: as §1
HCT-15 = experiment: Growth inhibition of human HCT15 cells after 7 days by celltiter-glo assay; assay type: functional; details: HCT-15, 168 h
MCF7 = experiment: Growth inhibition of human MCF7 cells after 7 days by celltiter-glo assay; assay type: functional; details: MCF7, 168 h
HT-29 = experiment: Growth inhibition of human HT-29 cells after 7 days by celltiter-glo assay; assay type: functional; details: HT-29, 168 h
SK-OV-3 = experiment: Growth inhibition of human SKOV3 cells after 7 days by celltiter-glo assay; assay type: functional; details: SK-OV-3, 168 h
A549 = experiment: Growth inhibition of human A549 cells expressing p53 after 7 days by celltiter-glo assay; assay type: functional; details: A549, 168 h

SMILES	GI50 (SF-268) [µM]	GI50 (DU-145) [µM]	GI50 (NCI-H460) [µM]	GI50 [1] [µM]	GI50 [2] [µM]	GI50 (HCT-15) [µM]	GI50 (MCF7) [µM]	GI50 (HT-29) [µM]	GI50 (SK-OV-3) [µM]	GI50 (A549) [µM]
CON(CCCc1ccc(N(CCCl)CCCl)cc1)C1O[C@@H](C)[C@@H](O)[C@@H](O)[C@@H]1O (stereo not given in full)	2	3.8	5.4	3	1.2	1.4	0.78	2.3	1.8	2.2
O=C(CCCc1ccc(N(CCCl)CCCl)cc1)N/N=C/[C@@H](O)[C@H](O)CO	2.6	9.5	10.8	4.1	2.6	7.3	4.2	4.8	6.2	7.5
CON(CCCc1ccc(N(CCCl)CCCl)cc1)[C@@H]1O[C@H](CO)[C@H](O)[C@H](O)[C@@H]1O	1.7	3.4	4.3	2.6	2.4	2	1.8	1.9	2	2.7
CON(CCCc1ccc(N(CCCl)CCCl)cc1)C1O[C@H](CO)[C@@H](O)[C@@H](O)[C@H]1O (stereo not given in full)	3.1	5.8	9.5	4.4	0.53	0.97	9.3	0.6	3	3.4
CON(CCCc1ccc(N(CCCl)CCCl)cc1)C1O[C@H](CO)[C@H](O)[C@H](O)[C@H]1O (stereo not given in full)	1.9	5.6	9.7	3.6	1.3	2.4	1.3	3.3	3.4	4.4
CON(CCCc1ccc(N(CCCl)CCCl)cc1)C1C[C@H](O)[C@H](O)[C@@H](C)O1 (stereo not given in full)	2.8	4.3	6.5	3.2	1.1	1.3	6.3	2.1	3	2.7
CON(CCCc1ccc(N(CCCl)CCCl)cc1)[C@@H]1O[C@H](CO[C@@H]2O[C@H](CO)[C@H](O)[C@H](O)[C@H]2O)[C@@H](O)[C@H](O)[C@H]1O	16.3	36	45.5	29	17.8	20	21	27.4	27	40
O=C(CCCc1ccc(N(CCCl)CCCl)cc1)NN[C@@H]1O[C@H]2[C@H](OC(=O)[C@H]2O)[C@H]1O	8.9	23	43	17.7	12.9	> 100	9.9	30	37	31
C=CCOC(=O)NC[C@H]1O[C@@H](N(CCCc2ccc(N(CCCl)CCCl)cc2)OC)[C@H](O)[C@@H](O)[C@@H]1O	3.1	6.2	11	4.6	2.1	2.1	7.4	2.8	2.9	4.5
CON(CCCc1ccc(N(CCCl)CCCl)cc1)[C@@H]1O[C@H](C)[C@@H](O)[C@H](O)[C@H]1O	2.9	4.9	8.5	4.4	1.8	1.1	5.8	2.2	2.9	4.6
CON(CCCc1ccc(N(CCCl)CCCl)cc1)C1C[C@@H](O)[C@@H](O)CO1 (stereo not given in full)	2	3.3	5.2	2.5	3.9	2.2	1.3	2.3	2.2	2.5
CON(CCCc1ccc(N(CCCl)CCCl)cc1)C1O[C@H](C(=O)O)[C@H](O)[C@H](O)[C@H]1NC(C)=O (stereo not given in full)	4.2	16.7	42	11.8	3.8	19.1	4.4	12	11	22
CON(CCCc1ccc(N(CCCl)CCCl)cc1)C1O[C@@H](C)[C@H](O)[C@@H](O)[C@H]1O (stereo not given in full)	1.9	4.2	5.3	2.6	3.7	2	2.2	2.4	2	2.5
CON(CCCc1ccc(N(CCCl)CCCl)cc1)C1C[C@@H](O)[C@@H](O)[C@@H](CO)O1 (stereo not given in full)	2.2	5	6.6	3.3	1.5	1.6	1.04	3.5	2.4	3.2
CON(CCCc1ccc(N(CCCl)CCCl)cc1)C1O[C@@H](CO)[C@H](O)[C@@H](O)[C@H]1O (stereo not given in full)	2	4.9	9.8	3.7	1.2	2.2	2.2	3.4	2.9	4.1
CO[C@@H]1[C@@H](OC(N)=O)[C@@H](O)C(N(CCCc2ccc(N(CCCl)CCCl)cc2)OC)OC1(C)C (stereo not given in full)	5.1	6.7	9.7	6	1.3	1.7	4.8	6	5.4	5.8
CON(CCCc1ccc(N(CCCl)CCCl)cc1)C1O[C@H](C(=O)O)[C@H](O)[C@H](O)[C@H]1O (stereo not given in full)	8.9	16.3	34	14.7	4.9	8.1	4.5	14.9	12.8	17.1
CON(CCCc1ccc(N(CCCl)CCCl)cc1)C1O[C@@H](CO)[C@H](O)[C@@H](O)[C@@H]1O (stereo not given in full)	2	4.8	8	3.9	0.55	0.88	3.2	2.9	2.5	3.3
CO[C@@H]1[C@@H](O)[C@H](N(CCCc2ccc(N(CCCl)CCCl)cc2)OC)O[C@H](CO)[C@H]1O	2.8	5.1	7.8	4.2	1.7	1.1	8.3	2.7	2.4	3.6
